{"data": "Results from different studies", "HTR1E": "5-hydroxytryptamine receptor 1E (HTR1E, Homo sapiens, UniProt P28566)", "APC": "Adenomatous polyposis coli protein (APC, Homo sapiens, UniProt P25054)", "Palmitoyl-protein thioesterase 1": "Palmitoyl-protein thioesterase 1 (Homo sapiens, UniProt P50897)", "AVPR2": "Vasopressin V2 receptor (AVPR2, Homo sapiens, UniProt P30518)", "CSNK1A1/CRBN": "Cereblon/Casein kinase I alpha (CSNK1A1/CRBN, Homo sapiens, UniProt P48729+Q96SW2)", "note": "Compare with care: the assays were run in different laboratories."}
{"SMILES": "CCCN1C[C@H](CSC)C[C@@H]2c3cccc4[nH]cc(c34)C[C@H]21", "target": "HTR1E", "assay": "G protein activation, agonist, BRET", "measurement": "EC50", "value": "1.9 µM"}
{"SMILES": "CSc1cccc(C(=O)N[C@@H](CCC(=O)O)C(=O)N[C@@H](Cc2ccc3ccccc3c2)C(=O)N[C@@H](CC(C)C)C(=O)NC2CC2c2ccccc2)c1 (stereo partly drawn)", "target": "APC", "assay": "ligand displacement, FP", "measurement": "IC50", "value": "52.5 µM"}
{"SMILES": "NC(=O)N[C@@H](CCC(=O)O)C(=O)O", "target": "Palmitoyl-protein thioesterase 1", "assay": "binding, MST", "measurement": "Kd", "value": "1270 nM"}
{"SMILES": "CC1=NN(/C(=N/c2nnc(C)s2)Nc2ccc(C)c(C)c2)C(c2cc(F)c(F)c(F)c2F)S1 (stereo not drawn)", "target": "AVPR2", "assay": "cAMP, positive allosteric modulator", "measurement": "EC50", "value": "> 50 µM"}
{"SMILES": "Cc1ccc(CNc2cccc3c2CN(C)N(C2CCC(=O)NC2=O)C3=O)cc1 (stereo not drawn)", "target": "CSNK1A1/CRBN", "assay": "protein level, degrader, luciferase", "measurement": "DC50", "value": "970 nM"}
{"SMILES": "CCCNC(=O)NS(=O)(=O)c1ccc(Cl)cc1", "target": "Palmitoyl-protein thioesterase 1", "assay": "binding, MST", "measurement": "Kd", "value": "201 nM"}
{"SMILES": "CC(C)C[C@H](NC(=O)[C@H](Cc1ccc2ccccc2c1)NC(=O)[C@H](CCC(=O)O)NC(=O)c1cccc(Br)c1)C(=O)NC1CC1c1ccccc1 (stereo partly drawn)", "target": "APC", "assay": "ligand displacement, FP", "measurement": "IC50", "value": "11.2 µM"}
{"SMILES": "CC1=NN(/C(=N\\c2ccc(Br)cc2)Nc2nnc(C)s2)C(c2ccc(C)cc2)S1 (stereo not drawn)", "target": "AVPR2", "assay": "cAMP, positive allosteric modulator", "measurement": "EC50", "value": "17.6 µM"}
{"SMILES": "C#Cc1cccc(C(=O)N[C@@H](CCC(=O)O)C(=O)N[C@@H](Cc2ccc3ccccc3c2)C(=O)N[C@@H](CC(C)C)C(=O)NC2CC2c2ccccc2)c1 (stereo partly drawn)", "target": "APC", "assay": "ligand displacement, FP", "measurement": "IC50", "value": "24 µM"}
{"SMILES": "CC(C)=CCNc1ncnc2c1ncn2[C@@H]1O[C@H](CO)[C@@H](O)[C@H]1O", "target": "Adenosine receptor A3 (ADORA3, Homo sapiens, UniProt P0DMS8, I253Q)", "assay": "G protein activation, agonist", "measurement": "EC50", "value": "0.08 µM"}
{"SMILES": "O=C1c2ccccc2S(=O)(=O)N1CCCCN1CCN(c2ncccn2)CC1", "target": "HTR1E", "assay": "G protein activation, agonist, BRET", "measurement": "EC50", "value": "0.628 µM"}
{"SMILES": "CCCCCCCC/C=C\\CCCCCCCC(=O)O", "target": "Myoglobin (MB, Homo sapiens, UniProt P02144)", "assay": "binding, absorbance", "measurement": "Kd", "value": "240 nM"}
{"SMILES": "Cc1cc(C(C)(C)C)c(O)c(C)c1CC1=NCCN1", "target": "HTR1E", "assay": "G protein activation, agonist, BRET", "measurement": "EC50", "value": "0.516 µM"}
{"SMILES": "OC(c1cc(C(F)(F)F)nc2c(C(F)(F)F)cccc12)C1CCCCN1 (stereo not drawn)", "target": "Palmitoyl-protein thioesterase 1", "assay": "binding, MST", "measurement": "Kd", "value": "226 nM"}
{"SMILES": "CN1Cc2c(N)cccc2C(=O)N1C1CCC(=O)NC1=O (stereo not drawn)", "target": "CSNK1A1/CRBN", "assay": "protein level, degrader, luciferase", "measurement": "DC50", "value": "> 10000 nM"}
{"SMILES": "CSc1nccc(C(=O)N[C@@H](CCC(=O)O)C(=O)N[C@@H](Cc2ccc3ccccc3c2)C(=O)N[C@@H](CC(C)C)C(=O)N[C@@H]2C[C@H]2c2ccccc2)n1", "target": "APC", "assay": "binding, SPR", "measurement": "Kd", "value": "380 nM"}
{"SMILES": "CC1=NN(/C(=N/c2nnc(C)s2)Nc2ccc(C)c(C)c2)C(c2ccc(F)c(F)c2)S1 (stereo not drawn)", "target": "AVPR2", "assay": "cAMP, positive allosteric modulator", "measurement": "EC50", "value": "> 50 µM"}
{"SMILES": "COc1cccc(C(=O)N[C@@H](CCC(=O)O)C(=O)N[C@@H](Cc2ccc3ccccc3c2)C(=O)N[C@@H](CC(C)C)C(=O)NC2CC2c2ccccc2)c1 (stereo partly drawn)", "target": "APC", "assay": "ligand displacement, FP", "measurement": "IC50", "value": "38.9 µM"}
{"SMILES": "CC1=NN(/C(=N\\c2ccc(C)cc2)Nc2nnc(C)s2)C(c2ccc(C)cc2)S1 (stereo not drawn)", "target": "AVPR2", "assay": "cAMP, positive allosteric modulator", "measurement": "EC50", "value": "24.2 µM"}
{"SMILES": "CN(C)CCCN1c2ccccc2Sc2ccc(Cl)cc21", "target": "HTR1E", "assay": "G protein activation, agonist, BRET", "measurement": "EC50", "value": "2.08 µM"}
{"SMILES": "N#C[C@@]12C[C@@H]1[C@@H](n1cnc3c(N[C@@H](C4CCC4)C4CC4)nc(I)nc31)[C@H](O)[C@@H]2O", "target": "Adenosine receptor A3 (ADORA3, Homo sapiens, UniProt P0DMS8)", "assay": "ligand displacement, radioligand", "measurement": "Ki", "value": "> 1000 nM"}
{"SMILES": "CN(C)c1ncnc2c1ncn2[C@@H]1O[C@H](CO)[C@@H](O)[C@H]1O", "target": "Adenosine receptor A3 (ADORA3, Homo sapiens, UniProt P0DMS8, L264A)", "assay": "G protein activation, agonist", "measurement": "EC50", "value": "4 µM"}
{"SMILES": "CSc1ncc(Br)c(C(=O)N[C@@H](CCC(=O)O)C(=O)N[C@@H](Cc2ccc3ccccc3c2)C(=O)N[C@@H](CC(C)C)C(=O)N[C@@H]2C[C@H]2c2ccccc2)n1", "target": "APC", "assay": "binding, SPR", "measurement": "Kd", "value": "230 nM"}
{"SMILES": "COC(=O)[C@]12CCC(C)(C)C[C@H]1[C@H]1C(=O)C=C3[C@@]4(C)C=C(C#N)C(=O)C(C)(C)[C@@H]4CC[C@@]3(C)[C@]1(C)CC2", "target": "Epidermal growth factor receptor (EGFR, Homo sapiens, UniProt P00533)", "assay": "binding, MST", "measurement": "Kd", "value": "79000 nM"}
{"SMILES": "Cc1ccc(N/C(=N\\c2nnc(C(C)(C)C)s2)N2N=C(C(C)(C)C)SC2c2cc(F)c(F)c(F)c2)cc1C (stereo not drawn)", "target": "AVPR2", "assay": "cAMP, positive allosteric modulator", "measurement": "EC50", "value": "> 50 µM"}
{"SMILES": "Cc1cc(C(=O)N[C@@H](CCC(=O)O)C(=O)N[C@@H](Cc2ccc3ccccc3c2)C(=O)N[C@@H](CC(C)C)C(=O)NC2CC2c2ccccc2)ccn1 (stereo partly drawn)", "target": "APC", "assay": "ligand displacement, FP", "measurement": "IC50", "value": "40.7 µM"}
{"SMILES": "Cc1ccc(Sc2ccccc2N2CCNCC2)c(C)c1", "target": "HTR1E", "assay": "G protein activation, agonist, BRET", "measurement": "EC50", "value": "1.96 µM"}
{"SMILES": "CC1=NN(/C(=N\\c2ccc(C(F)(F)F)cc2)Nc2nnc(C)s2)C(c2ccc(C)cc2)S1 (stereo not drawn)", "target": "AVPR2", "assay": "cAMP, positive allosteric modulator", "measurement": "EC50", "value": "16.6 µM"}
{"SMILES": "CC(C)C[C@H](NC(=O)[C@H](Cc1ccc2ccccc2c1)NC(=O)[C@H](CCC(=O)O)NC(=O)c1ccncn1)C(=O)NC1CC1c1ccccc1 (stereo partly drawn)", "target": "APC", "assay": "binding, SPR", "measurement": "Kd", "value": "2300 nM"}
{"SMILES": "CC1=NN(/C(=N/c2nnc(C)s2)Nc2ccc(C)c(C)c2)C(c2cccnc2)S1 (stereo not drawn)", "target": "AVPR2", "assay": "cAMP, positive allosteric modulator", "measurement": "EC50", "value": "> 50 µM"}
{"SMILES": "Nc1nnc(-c2ccccc2O)cc1N1CCN(Cc2ccc(OCCOCCNc3cccc4c3C(=O)N(C3CCC(=O)NC3=O)C4=O)c(F)c2)CC1 (stereo not drawn)", "target": "SWI/SNF-related matrix-associated actin-dependent regulator of chromatin subfamily A member 2 (SMARCA2, Homo sapiens, UniProt P51531)", "assay": "protein level, degrader, western blot", "measurement": "DC50", "value": "64 nM"}
{"SMILES": "C=CCN1C[C@H](C(=O)N(CCCN(C)C)C(=O)NCC)C[C@@H]2c3cccc4[nH]cc(c34)C[C@H]21", "target": "HTR1E", "assay": "G protein activation, agonist, BRET", "measurement": "EC50", "value": "1.72 µM"}
{"SMILES": "CCc1ccc(/N=C(/Nc2nnc(C)s2)N2N=C(C)SC2c2ccc(C)cc2)cc1 (stereo not drawn)", "target": "AVPR2", "assay": "cAMP, positive allosteric modulator", "measurement": "EC50", "value": "15.8 µM"}
